# GSTO1 counter: inhibitors of recombinant GSTO1, primary screen, counter-screen for RBBP9 inhibitor project, biochemical, fluorescence polarization; 1.1% of 300,000 active; Glutathione S-transferase omega-1 (Homo sapiens), P78417; inhibition, % at 5.96 µM; activity-based probe fluorescence polarization;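 active means inhibition above the campaign mean inhibition plus 3 SD, cut at about 35% in these data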;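 further: 0% = GSTO1-1 with DMSO and 100% = wells lacking GSTO1-1 enzyme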
# Target sequence (P78417 whole entry, looked up): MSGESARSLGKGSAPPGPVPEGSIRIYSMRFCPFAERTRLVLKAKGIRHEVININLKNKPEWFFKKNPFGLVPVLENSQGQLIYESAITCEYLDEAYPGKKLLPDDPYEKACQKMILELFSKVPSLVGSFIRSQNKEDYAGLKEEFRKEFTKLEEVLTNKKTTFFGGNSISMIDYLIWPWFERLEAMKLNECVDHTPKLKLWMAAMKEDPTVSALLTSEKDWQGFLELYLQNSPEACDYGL
# TDP2 absorb: human TDP2 enzyme inhibitors, primary screen, biochemical, epi absorbance, recombinant enzyme | Tyrosyl-DNA phosphodiesterase 2 (Homo sapiens), O95551 | T5PNP hydrolysis, p-nitrophenol absorbance 415 nm | inhibition, % at 12.8 µM | 0.34% of 370,000 active | AID 720702, 2013;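 active means inhibition above the mean of all tested compounds plus 3 SD, set per campaign, cut at about 25% in these data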;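 further: 0% = DMSO with enzyme and 100% = buffer with substrate but no TDP2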
# Target sequence (O95551 whole entry, looked up): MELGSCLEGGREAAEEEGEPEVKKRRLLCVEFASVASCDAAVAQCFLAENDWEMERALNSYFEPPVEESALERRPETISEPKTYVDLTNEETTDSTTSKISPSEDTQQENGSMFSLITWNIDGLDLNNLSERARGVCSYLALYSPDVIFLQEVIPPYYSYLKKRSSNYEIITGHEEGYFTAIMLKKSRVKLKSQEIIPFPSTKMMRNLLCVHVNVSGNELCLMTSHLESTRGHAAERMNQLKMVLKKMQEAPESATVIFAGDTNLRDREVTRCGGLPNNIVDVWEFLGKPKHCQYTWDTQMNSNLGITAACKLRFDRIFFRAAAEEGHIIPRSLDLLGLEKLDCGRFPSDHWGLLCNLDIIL
#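 Read-out basis: percent inhibition. System: recombinant human TDP2. Buffer or medium: Mg2+-containing Tris-HCl buffer, pH 7.5. Repeats: single replicate. Timing: reaction 2 h, 37 °C. Benchmarks: high control without enzyme, low control DMSO plus TDP2. Probe or stimulus: 5 mM T5PNP. Doses: 12.8 µM only. Measured by: epi absorbance of p-nitrophenol freed from T5PNP by hydrolysis.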
# Apaf-1 inh: inhibitors of human Apaf-1 apoptosome, primary screen, biochemical, DEVD-Rh110 fluorescence, uHTS. reconstituted apoptosome caspase-3 activity. inhibition, % at 20 µM. 0.71% of 330,000 active. AID 489030, 2010; active means inhibition of at least 40% at 20 µM;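 further: plate controls were DMSO wells for no effect and DEVD-CHO caspase inhibitor wells for full effect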
#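 Material: cell-free apoptosome with Apaf-1, procaspase-3 and caspase-9; Buffer or medium: Hepes pH 7.5 with detergent and BSA; Reagent: cytochrome c trigger plus (Z-DEVD)2-Rh110 caspase-3 substrate; Times: compound with Apaf-1, dATP, procaspase-3 30 min, then 50 min reaction, room temperature; Technique: Rh110 fluorescence intensity.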
# PRMT1 FP inh: PRMT1 methyltransferase inhibitors, primary screen, biochemical, fluorescence polarization. Protein arginine N-methyltransferase 1 (Homo sapiens), Q99873. recombinant PRMT1, activity-based probe fluorescence polarization. inhibition, % at 2.79 µM. 1.3% of 370,000 active. AID 652257, 2013;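 active means inhibition above about 21% made by adding two undisclosed values, limit read from the data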
# PAD4 inh: human PAD4 inhibitors, primary screen, biochemical, fluorescence polarization, 1536-well format. Protein-arginine deiminase type-4 (Homo sapiens), Q9UM07. recombinant PAD4, RCA probe fluorescence polarization. AID 485272, 2010. inhibition, % at 6.36 µM. 0.41% of 330,000 active;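 active means percent inhibition above a cutoff equal to the mean of all tested compounds plus 3 SD, cut at about 15% in these data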;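 further: 0% = PAD4 with RCA probe and DMSO and 100% = probe without PAD4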
# An asterisk follows results filed as active; . = no result shown. Only some compounds are listed: those with a hit (about 2.6% of all), similar ones and a draw of the others.
SMILES,GSTO1 counter,TDP2 absorb,Apaf-1 inh,PRMT1 FP inh,PAD4 inh
CCOC(=O)[C@]12CCC=C1N(Cc1ccccc1)C(=O)[C@H](CC(=O)NCc1ccc(C)o1)C2,.,-3,.,23*,.
Cn1cc(C(=O)N2CCN(c3ccccn3)CC2)c(=O)c2cc(S(=O)(=O)N3CCOCC3)ccc21,6,-1,-8,1,2
COc1ccc(/C=C2\C(=O)NC(=O)c3ccccc32)cc1OC,.,63*,.,8,.
CS(=O)c1nc(-c2ccc(Br)cc2)cc(-c2ccccc2)c1C#N (stereo unspecified),-18,5,55*,-2,0
CS(=O)(=O)Nc1cccc(NC(=O)C2Cc3c(-c4ccccc4)ccnc3O2)c1 (stereo unspecified),.,-2,.,-2,.
O=c1[nH]c2cc3c(cc2cc1C(c1nnnn1C1CCCCC1)N1CCSCC1)OCCO3 (stereo unspecified),1,-4,-1,22*,0
O=C(Cc1cnn(-c2ccccc2)c1)c1ccc(O)c(O)c1O,50*,-7,19,39*,-7
C#CCNC(=O)C[C@H]1C(=O)N(CC=C)C2=CCCC[C@@]21C(=O)OCC,.,4,.,0,.
CCOC(=O)C1=C(C)NC(=S)NC1c1ccc(-c2cccc(Cl)c2C)o1 (stereo unspecified),11,3,26,22*,-4
O=C(CN1C2CCCC1CC(NC(=O)c1ccco1)C2)Nc1ccccc1 (stereo unspecified),10,2,2,0,2
CN1CCN(c2cc(N3CCN(C(=O)c4ccco4)CC3)c3c4c(onc24)-c2ccccc2C3=O)CC1,17,.,82*,.,-4
CS(=O)(=O)c1ccc2nc(NC(=O)c3ccc(S(=O)(=O)NCC4CCCO4)cc3)sc2c1 (stereo unspecified),-13,6,0,0,8
Cc1ccc(CN2CCN(c3ncccn3)CC2)o1,4,0,-15,-3,-4
CCOC(=O)CN1C(=O)S/C(=C\c2ccc3c(c2)OCO3)C1=O,4,-10,3,-1,-2
CCOC(=O)C1CCN(C2CC(=O)N(c3cccc(Cl)c3)C2=O)CC1 (stereo unspecified),-3,8,-3,22*,-4
Cc1ccc(NC(=O)C(C)OC(=O)CCC2CCCCC2)cc1 (stereo unspecified),-7,4,20,0,1
Cc1cc(O)cc(C)c1Cl,8,4,-4,-4,5
COc1ccc2c(c1)OC(O)(C(F)(F)F)CC2=O (stereo unspecified),36*,2,-12,0,-3
COc1ccc2nc(NNC(=O)c3cc(=O)c4ccccc4o3)sc2c1,23,3,24,22*,-1
Cc1ccc(CNC(=O)C2CCCN(C(=O)Nc3ccc(F)cc3)C2)cc1 (stereo unspecified),0,-7,1,1,3
CCOC(=O)Cc1nc(N2CCN(C=O)CC2)c2c(C)c(C(=O)OCC)sc2n1,.,8,.,-3,.
COc1ccc2[nH]c(=O)c(CN(Cc3nnnn3Cc3ccco3)C3CCCCC3)cc2c1,-2,-3,16,2,0
O=[N+]([O-])c1c(NCCO)cc(N2CCC3(CC2)OCCO3)c2nonc12,-6,-9,-8,0,-7
CC(=O)Nc1ccc(NC(=O)CC2Nc3cccc4cccc(c34)NC2=O)cc1 (stereo unspecified),28,13,96*,13,-2
Cc1ccc(C(NC(=O)N2CCOCC2)=C(Cl)Cl)cc1F,36*,-1,1,-4,5
SMILES,GSTO1 counter,TDP2 absorb,Apaf-1 inh,PRMT1 FP inh,PAD4 inh
CCOC(=O)C(=O)Nc1cc(C)on1,-2,45*,3,-3,-1
COC(=O)c1ccc(-n2c(C)cc(C(=O)CCl)c2C)cc1,87*,15,-5,0,-3
Cc1ccc(C2C3CN(C(C)C)CC=C3C(C#N)=C(N)C2(C#N)C#N)cc1 (stereo unspecified),4,7,7,40*,12
COc1ccccc1-n1c(=S)[nH]c2c(sc(=S)n2-c2ccccc2C)c1=O,-2,5,-7,87*,-8
CCC(C)CN1C(=O)CSCC1(C)C(=O)Nc1ccc2c(c1)OCCO2 (stereo unspecified),.,4,.,0,.
COc1ccc(S(=O)(=O)N2N=C(c3cccc(NS(C)(=O)=O)c3)CC2c2ccco2)cc1 (stereo unspecified),1,-7,-6,23*,-6
COc1cc([N+](=O)[O-])cc(/C=C2/SC(=S)N(Cc3ccccc3)C2=O)c1O,-204,14,.,21*,-106
CC(=O)c1cccc(CN2CCCC(C(=O)Nc3cccc(-n4cccn4)c3)C2)c1 (stereo unspecified),-1,-13,7,22*,-2
[O-][n+]1cccc2cccc(O)c21,.,5,.,2,.
CCOc1ccccc1N1CCN(C(=O)c2ccccc2)CC1,10,-5,7,0,4
O=C(CNC(=O)c1cccs1)OCC(=O)c1ccccc1,2,12,-2,-3,0
CC1=C(C(=O)O)N2C(=O)[C@@H](NC(=O)[C@H](N)c3ccc(O)cc3)[C@H]2SC1,.,5,.,7,.
COc1cccc(C(=O)C2CCCN(C(=O)c3cccc(C#CC(C)(C)O)c3)C2)c1 (stereo unspecified),0,4,0,-1,1
CC1=NN(c2ccccc2)C(=O)/C1=C\c1ccc(Oc2ccc([N+](=O)[O-])cc2[N+](=O)[O-])cc1,77*,78*,92*,10,51*
CCC(NC(=S)NCc1ccc(F)cc1)c1ccc(C(C)C)cc1 (stereo unspecified),-4,5,13,-3,-1
O=C(COC(=O)COc1ccccc1)Nc1cccnc1Cl,.,0,6,-3,-1
C=C1N(C)c2cc([N+](=O)[O-])c(N)cc2C1(C)C,36*,9,14,3,2
CCOC(=O)c1cc2c(N)c(C(=O)c3ccc(Br)cc3)sc2[nH]c1=O,-4,2,19,3,3
O=C(NC(Cc1ccccc1)C(=O)O)/C(=C/c1ccccc1)NC(=O)c1ccco1 (stereo unspecified),0,-22,1,-1,-2
O=C(CSC1=NNC(c2ccccn2)S1)Nc1ccc(C(F)(F)F)cc1 (stereo unspecified),-42,-12,-19,24*,1
COc1cccc(NC(=S)Nc2cccc3ccccc23)c1,-3,18,94*,-2,-5
CN(C)c1ccc(-c2[nH][nH]c(=O)c2NC(=O)c2ccccn2)cc1,.,87*,.,-4,.
ClCC1=Nc2cccc3cccc(c23)N1,55*,.,-25,.,2
CC(NC(=O)C1CCN(C(=O)c2ccc(F)cc2)CC1)c1ccc(S(N)(=O)=O)cc1 (stereo unspecified),.,-11,-3,-7,-1

# Source: PubChem BioAssay
